# Test results reported in article PMC12749109 (Nature Communications, 2025).
# Entries after “also recorded” stand apart in the source; their conditions may differ.
# Assays:
# [1] = test system: DSS-induced intestinal inflammation; assay type: in vivo, chicken
# How it was run: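 Forty 21-day-old male yellow-feathered broilers were split into control, DSS and two peptide groups under 24 h light, with free food and water. DSS groups were gavaged with […] of 4% DSS daily from day 21 to 29. Treated birds got 100 μL of 50 μM peptide i.p. daily. TNF-α, IL-1β and IL-6 were measured by ELISA in jejunum/ileum homogenates (1:9 w/v ice-cold PBS, pH 7.4; 5000 × g, 10 min, 4 °C).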
# [2] = test system: DSS-induced colitis; assay: DSS-induced colitis in wild-type mice, overall therapeutic efficacy; assay type: in vivo, mouse; details: chicken and mouse colitis models, overall statement
# [3] = test system: colon transcriptome; assay: RNA-seq of colon tissue, DSS-induced colitis mice; assay type: in vivo; details: mouse colon
# How it was run: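 Total RNA was extracted from mouse colon with Trizol, sequenced on BGIseq500 and mapped to the mouse genome. Data were analysed in R and reported as mean ± SEM.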
# [4] = test system: Caco2 cells; assay: RT-qPCR cytokine expression, Caco2 cell inflammation model; assay type: cell-based, human; details: IL-1β + TNF-α
# [5] = test system: ARRB2; assay: 2% DSS colitis in Arrb2 cKO mice, overall; assay type: in vivo, mouse; details: Arrb2 cKO (gut epithelial) mice, vs AAV control mice
# How it was run: (§1)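 Male Arrb2fl/fl or Gnaqfl/fl mice (7–8 weeks) were fasted overnight, anaesthetised, and given 100 μL AAV8-Vil-cre or AAV8-Vil-null (1E+11 vg/mL) by catheter 4 cm into the colon. One week later they received 2% DSS in drinking water for 7 days. Read-outs were body weight, DAI, colon length, H&E, serum IL-6/IL-1β ELISA, and colonic Il6/Tnf/Il1b/Tgfb1/Tjp1/Ocln mRNA.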
# [6] = test system: Gnaq; assay: 2% DSS colitis in Gnaq cKO mice, overall; assay type: in vivo, mouse; details: Gnaq cKO (gut epithelial) mice, vs AAV control mice
# How it was run: as §1
# [7] = test system: GALR1; assay: SRE-luc luciferase; assay type: cell-based; details: HEK293, GALR1, luciferase, 12 h
# How it was run: (§2)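 HEK293 cells were transfected (Lipofectamine) with empty pcDNA3.1 or GALR plasmid (2 μg) plus CRE, NFAT-RE or SRE luciferase reporter. After 36 h, medium was replaced with serum-free medium containing test peptide, diluted in DMEM from a 1 mM water stock, for 12 h. Luciferase was read 48 h post-transfection. Technical triplicate; mean ± SD; 37 °C, 5% CO2.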
# [8] = test system: GALR1; assay: CRE-luc luciferase; assay type: cell-based; details: HEK293, GALR1, luciferase, 12 h
# How it was run: as §2
# [9] = test system: GALR1; assay: NFAT-luc luciferase; assay type: cell-based; details: HEK293, GALR1, luciferase, 12 h
# How it was run: as §2
# [10] = test system: GALR2; assay: SRE-luc luciferase; assay type: cell-based; details: HEK293, GALR2, luciferase, 12 h
# How it was run: as §2
# [11] = test system: GALR2; assay: CRE-luc luciferase; assay type: cell-based; details: HEK293, GALR2, luciferase, 12 h
# How it was run: as §2
# [12] = test system: GALR2; assay: NFAT-luc luciferase; assay type: cell-based; details: HEK293, GALR2, luciferase, 12 h
# How it was run: as §2
# [13] = test system: GALR3; assay: SRE-luc luciferase; assay type: cell-based; details: HEK293, GALR3, luciferase, 12 h
# How it was run: as §2
# [14] = test system: GALR3; assay: CRE-luc luciferase; assay type: cell-based; details: HEK293, GALR3, luciferase, 12 h
# How it was run: as §2
# [15] = test system: GALR3; assay: NFAT-luc luciferase; assay type: cell-based; details: HEK293, GALR3, luciferase, 12 h
# How it was run: as §2
# [16] = test system: mGALR2 mutants; assay: Tango β-arrestin2 recruitment, binding-site mutants; assay type: cell-based, mouse
# [17] = Tolerability of peptide alone in healthy male mice, overall; assay type: in vivo, mouse; details: daily i.p. for six consecutive days
# How it was run: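 Healthy male mice received daily i.p. test peptide for six consecutive days alongside a saline-injected control group. Body weight, water intake, food intake and colon length were recorded.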
# [18] = test system: GALR2; assay: G protein versus β-arrestin2 signaling bias at GALR2; assay type: cell-based
# [19] = test system: mGALR2; assay: G protein pathway activation, HEK293 luciferase; assay type: cell-based; details: mouse GALR2, vs cGAL53
# How it was run: as §2
# [20] = test system: hGALR2; assay: G protein pathway activation, HEK293 luciferase; assay type: cell-based; details: human GALR2, vs cGAL53
# How it was run: as §2
# [21] = test system: TNBS-induced colitis; details: rat acute TNBS colitis; cited from earlier work
# [22] = test system: GALR1; details: cited from earlier work
# [23] = test system: GALR2; details: cited from earlier work
# [24] = test system: GALR3; details: cited from earlier work
substance,measurement,setting,value
GWTLNSAGYLLGPHAVDNHRSFNDKHGFT-NH2 [cGAL29],IBD-related symptoms in DSS-treated chickens,"[1]; chicken, 4% DSS oral gavage, daily i.p. peptide","ameliorated IBD-related symptoms in chickens, manifested as reductions of body weight loss, intestinal bleeding points and tissue damage"
same,expression of colonic inflammatory factors induced by DSS,[1]; chickens,reduced the expression of colonic inflammatory factors
same,"alleviation of colitis / intestinal inflammation, overall",[2],alleviated intestinal inflammation symptoms in mouse colitis induced by DSS and TNBS
same,DSS-changed pathways (KEGG),[3],significantly modulated
same,expression levels of immune-related genes,[3],significantly reduced
same,concentration giving (similar) anti-inflammatory effect,[4],10 µM
same,"expression of Il6, Il23 and Tgfb1 induced by IL-1β and TNF-α",[4]; RT-qPCR,reduced
same,"therapeutic effects (weight loss, colon shortening, intestinal damage, inflammation)",[5],significantly diminished; also recorded: negated the therapeutic effects
same,"ability to alleviate weight loss, colon shortening, intestinal damage, inflammation",[6],significantly reduced
same,Gi (SRE-luc) activation,[7],not GALR1
same,Gs (CRE-luc) activation,[8],not GALR1
same,Gq (NFAT-luc) activation,[9],not GALR1
same,Gi (SRE-luc) activation,[10],can activate
same,Gs (CRE-luc) activation,[11],more robust activation; also recorded: can activate
same,Gq (NFAT-luc) activation,[12],more robust activation; also recorded: can activate
same,Gi (SRE-luc) activation,[13],can activate
same,Gs (CRE-luc) activation,[14],can activate
same,Gq (NFAT-luc) activation,[15],can activate
same,β-arrestin2 recruitment after mutation of predicted unique binding sites,[16],affected
same,"body weight, water and food intake, colon length (tolerability)",[17],"neither peptide affected body weight, water, and food intake, nor colon length, indicating good tolerability"
same,bias at GALR2,[18],G protein-
same,G protein activation / ARRB2 recruitment via GALR2,"[18]; GALR2, overall statement",stronger activation of G protein signaling pathways via GALR2
same,activation of G protein pathways,[19],more strongly than cGAL53
same,activation of G protein pathways,[20],more strongly than cGAL53
"galanin: biologically active neuropeptide of 29/30 amino acids, cited literature",severity of colonic damage and inflammatory responses,[21],decreases inflammatory responses; also recorded: reduce the severity of colonic damage and inflammatory responses
same,affinity,[22],high affinity
same,affinity,[23],high affinity
same,affinity,[24],lower affinity
